Measured values: ChEMBL document CHEMBL4038323, “Discovery and Kinetic Profiling of 7-Aryl-1,2,4-triazolo[4,3-a]pyridines: Positive Allosteric Modulators of the Metabotropic Glutamate Receptor 2” (J Med Chem, 2017)
Active and inactive are the calls of the source. The rule behind the calls is not given here.

Assays:
[1] = target: T1, Metabotropic glutamate receptor 2 (Homo sapiens, UniProt Q14416); assay: Displacement of [3H]JNJ-46281222 from human metabotropic glutamate receptor 2 expressed in CHOK1 cell membranes assessed as association rate constant measured every 30 sec for 120 mins by scintillation proximity assay
In short: (§1)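 For the SPA competition association, CHO-K1_hmGlu2 membranes (20 µg) were pre-coupled 30 min to WGA SPA beads, then mixed with 6 nM [3H]JNJ-46281222, competitor and 1 mM glutamate. Counts were read every 30 s for 120 min at 28°C.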
Target sequence in this assay (Q14416 19-872 limits assumed): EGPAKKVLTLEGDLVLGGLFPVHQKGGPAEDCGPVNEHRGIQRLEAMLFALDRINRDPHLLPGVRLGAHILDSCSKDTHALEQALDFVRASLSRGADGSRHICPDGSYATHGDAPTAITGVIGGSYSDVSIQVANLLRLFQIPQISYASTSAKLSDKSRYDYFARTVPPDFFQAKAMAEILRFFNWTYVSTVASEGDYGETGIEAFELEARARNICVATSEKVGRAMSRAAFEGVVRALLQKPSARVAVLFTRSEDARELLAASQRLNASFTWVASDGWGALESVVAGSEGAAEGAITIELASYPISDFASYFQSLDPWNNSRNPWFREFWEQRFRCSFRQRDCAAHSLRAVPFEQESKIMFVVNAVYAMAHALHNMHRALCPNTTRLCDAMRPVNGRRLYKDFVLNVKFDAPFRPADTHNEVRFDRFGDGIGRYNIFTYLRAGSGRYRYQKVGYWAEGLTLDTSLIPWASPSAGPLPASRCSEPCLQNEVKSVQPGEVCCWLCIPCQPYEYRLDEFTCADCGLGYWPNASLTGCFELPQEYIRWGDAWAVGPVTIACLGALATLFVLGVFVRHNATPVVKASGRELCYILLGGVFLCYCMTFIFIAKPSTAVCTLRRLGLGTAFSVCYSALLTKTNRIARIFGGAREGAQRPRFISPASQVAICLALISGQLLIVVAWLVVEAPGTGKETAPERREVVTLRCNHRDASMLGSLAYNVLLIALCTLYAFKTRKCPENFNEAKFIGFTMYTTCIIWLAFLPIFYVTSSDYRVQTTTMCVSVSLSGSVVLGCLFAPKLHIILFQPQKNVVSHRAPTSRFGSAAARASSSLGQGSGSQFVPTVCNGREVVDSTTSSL

[2] = target: T1, Metabotropic glutamate receptor 2; assay: Displacement of [3H]JNJ-46281222 from human metabotropic glutamate receptor 2 expressed in CHOK1 cell membranes assessed as dissociation rate constant measured every 30 sec for 120 mins by scintillation proximity assay; in short: as §1
Target sequence in this assay (Q14416 19-872 limits assumed): as above

[3] = target: T1, Metabotropic glutamate receptor 2; assay: Displacement of [3H]JNJ-46281222 from human metabotropic glutamate receptor 2 expressed in CHOK1 cell membranes assessed as residence time measured every 30 sec for 120 mins by scintillation proximity assay; in short: as §1
Target sequence in this assay (Q14416 19-872 limits assumed): as above

[4] = target: T1, Metabotropic glutamate receptor 2; assay: Binding affinity to human metabotropic glutamate receptor 2 expressed in CHOK1 cell membranes by scintillation proximity assay
Target sequence in this assay (Q14416 whole entry): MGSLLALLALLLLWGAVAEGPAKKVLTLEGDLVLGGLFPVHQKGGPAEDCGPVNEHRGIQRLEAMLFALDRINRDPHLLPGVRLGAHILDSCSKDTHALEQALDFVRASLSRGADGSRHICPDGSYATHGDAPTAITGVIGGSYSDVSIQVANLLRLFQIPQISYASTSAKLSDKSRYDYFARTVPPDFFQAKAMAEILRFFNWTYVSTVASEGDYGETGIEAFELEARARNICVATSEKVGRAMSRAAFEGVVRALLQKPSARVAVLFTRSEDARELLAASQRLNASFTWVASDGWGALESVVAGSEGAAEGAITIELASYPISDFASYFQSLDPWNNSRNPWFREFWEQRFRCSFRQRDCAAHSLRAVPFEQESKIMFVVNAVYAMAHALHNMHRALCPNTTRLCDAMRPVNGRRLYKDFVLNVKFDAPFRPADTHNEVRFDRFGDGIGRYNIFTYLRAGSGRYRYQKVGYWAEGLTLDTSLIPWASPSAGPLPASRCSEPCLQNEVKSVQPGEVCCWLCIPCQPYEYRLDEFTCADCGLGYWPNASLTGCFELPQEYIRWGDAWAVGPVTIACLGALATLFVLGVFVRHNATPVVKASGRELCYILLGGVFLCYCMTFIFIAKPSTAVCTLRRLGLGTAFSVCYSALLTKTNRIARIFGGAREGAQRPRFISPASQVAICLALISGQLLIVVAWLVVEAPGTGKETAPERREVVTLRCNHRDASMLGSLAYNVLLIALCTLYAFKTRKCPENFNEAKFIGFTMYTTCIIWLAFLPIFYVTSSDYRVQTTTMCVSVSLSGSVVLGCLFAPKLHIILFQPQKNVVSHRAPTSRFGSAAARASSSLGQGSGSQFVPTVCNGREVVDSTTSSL

[5] = target: T1, Metabotropic glutamate receptor 2; assay: Positive allosteric modulation of human metabotropic glutamate receptor 2 expressed in CHOK1 cell membranes assessed as increase in glutamate-induced [35S]GTPgammaS binding preincubated for 30 mins followed by [35S]GTPgammaS addition measured after 30 mins by Topcount scintillation counting method; format: functional
Target sequence in this assay (Q14416 whole entry): as above

[6] = target: T1, Metabotropic glutamate receptor 2; assay: Displacement of [3H]-JNJ46281222 from human metabotropic glutamate receptor 2 expressed in CHOK1 cell membranes after 60 mins by microbeta counting analysis
Target sequence in this assay (Q14416 whole entry): as above

[7] = target: T1, Metabotropic glutamate receptor 2; assay: Positive allosteric modulation of human metabotropic glutamate receptor 2 expressed in CHOK1 cells assessed as cellular impedance measured for 20 mins with 15 sec time interval followed by 40 mins with 5 mins time interval and subsequently measured with 15 mins time interval in presence of endogenous glutamate levels by RTCA; format: cell-based
In short: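 Whole-cell impedance (Cell Index) in CHO-K1_hmGlu2 cells, 40,000/well, 18 h at 37°C before compound addition. Endogenous glutamate was about 90 µM. […] Three experiments in duplicate.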
Target sequence in this assay (Q14416 whole entry): as above

[8] = target: T1, Metabotropic glutamate receptor 2; assay: Positive allosteric modulation of human metabotropic glutamate receptor 2 expressed in CHOK1 cells assessed as cellular impedance at 200 nM incubated for 5mins followed by compound washout in presence of endogenous glutamate levels by RTCA; format: cell-based
Target sequence in this assay (Q14416 19-872 limits assumed): as the sequence (Q14416 19-872 limits assumed) above

[9] = target: T1, Metabotropic glutamate receptor 2; assay: Positive allosteric modulation of human metabotropic glutamate receptor 2 expressed in CHOK1 cells assessed as cellular impedance response by label-free xCELLigence assay
Target sequence in this assay (Q14416 19-872 limits assumed): as above

[10] = target: T1, Metabotropic glutamate receptor 2; assay: Positive allosteric modulation of human metabotropic glutamate receptor 2 expressed in CHOK1 cells assessed as cellular impedance at 60 nM incubated for 5mins followed by compound washout in presence of endogenous glutamate levels by RTCA; format: cell-based
Target sequence in this assay (Q14416 19-872 limits assumed): as above

Rattus norvegicus [11] = assay: In vivo positive allosteric modulation of metabotropic glutamate receptor 2 in Sprague-Dawley rat assessed as reduction in REM at 10 mg/kg, po measured for 24 consecutive 5 mins period; format: functional, organism-based
In short: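 Sprague-Dawley rats (n=8 per group) received single oral doses of 1, 3 or 10 mg/kg or 20% CD vehicle. REM sleep was scored in 24 consecutive 5-min bins over the first 2 h. Comparison was by mixed-model ANOVA.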

Rattus norvegicus [12] = assay: Effect on total sleep in Sprague-Dawley rat at 1 to 10 mg/kg, po measured for 2 hrs; format: ADME, organism-based; settings: in vivo
Brain = assay: Unbound concentration in Sprague-Dawley rat brain at 10 mg/kg, po measured after 1 hr; format: ADME, organism-based; settings: in vivo
[13] = target: Metabotropic glutamate receptor 1 (Homo sapiens) (UniProt Q13255); assay: Agonist activity at human metabotropic glutamate receptor 1 expressed in HEK293 cells assessed as induction of Ca2+ internalization after 1 hr by fluo-4-AM dye based fluorescence assay; format: functional, cell-based
Chain of Metabotropic glutamate receptor 1 (Homo sapiens) (Q13255 19-1194 limits assumed): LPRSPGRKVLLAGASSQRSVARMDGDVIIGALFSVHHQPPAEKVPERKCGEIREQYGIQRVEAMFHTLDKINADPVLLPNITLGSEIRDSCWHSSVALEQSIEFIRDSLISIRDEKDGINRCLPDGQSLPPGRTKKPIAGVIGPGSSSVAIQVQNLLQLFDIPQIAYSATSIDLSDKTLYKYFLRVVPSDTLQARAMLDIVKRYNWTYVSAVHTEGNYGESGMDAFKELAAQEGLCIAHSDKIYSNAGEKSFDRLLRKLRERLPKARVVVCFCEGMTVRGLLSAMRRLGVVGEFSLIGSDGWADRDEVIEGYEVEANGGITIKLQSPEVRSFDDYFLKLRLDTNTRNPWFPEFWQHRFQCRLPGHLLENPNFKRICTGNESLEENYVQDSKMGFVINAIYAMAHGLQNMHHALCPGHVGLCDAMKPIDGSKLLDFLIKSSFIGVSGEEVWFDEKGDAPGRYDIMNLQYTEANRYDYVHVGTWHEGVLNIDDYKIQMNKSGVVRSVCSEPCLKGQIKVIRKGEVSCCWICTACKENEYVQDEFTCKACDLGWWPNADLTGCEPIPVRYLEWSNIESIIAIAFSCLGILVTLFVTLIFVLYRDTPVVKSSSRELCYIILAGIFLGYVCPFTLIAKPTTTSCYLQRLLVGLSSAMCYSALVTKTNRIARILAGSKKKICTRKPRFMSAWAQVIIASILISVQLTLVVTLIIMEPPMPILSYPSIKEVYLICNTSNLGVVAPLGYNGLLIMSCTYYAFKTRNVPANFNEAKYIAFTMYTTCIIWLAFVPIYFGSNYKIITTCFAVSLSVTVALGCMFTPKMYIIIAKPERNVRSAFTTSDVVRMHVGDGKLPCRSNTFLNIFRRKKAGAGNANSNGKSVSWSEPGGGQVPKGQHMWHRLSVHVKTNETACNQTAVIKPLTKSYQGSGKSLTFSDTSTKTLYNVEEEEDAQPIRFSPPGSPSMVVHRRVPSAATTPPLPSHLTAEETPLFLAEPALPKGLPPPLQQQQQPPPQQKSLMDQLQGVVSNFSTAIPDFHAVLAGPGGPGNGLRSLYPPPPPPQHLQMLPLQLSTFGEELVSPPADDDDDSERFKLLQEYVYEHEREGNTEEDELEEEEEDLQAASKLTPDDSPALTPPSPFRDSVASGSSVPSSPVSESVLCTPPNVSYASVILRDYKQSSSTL

[14] = target: Metabotropic glutamate receptor 1 (Homo sapiens) (UniProt Q13255); assay: Antagonist activity at human metabotropic glutamate receptor 1 expressed in HEK293 cells assessed as inhibition of glutamate-induced Ca2+ internalization after 1 hr by fluo-4-AM dye based fluorescence assay; format: functional, cell-based
[15] = target: Metabotropic glutamate receptor 3 (Homo sapiens) (UniProt Q14832); assay: Agonist activity at human metabotropic glutamate receptor 3 expressed in HEK293 cells assessed as induction of Ca2+ internalization after 1 hr by fluo-4-AM dye based fluorescence assay; format: functional, cell-based
[16] = target: Metabotropic glutamate receptor 3 (Homo sapiens) (UniProt Q14832); assay: Antagonist activity at human metabotropic glutamate receptor 3 expressed in HEK293 cells assessed as inhibition of glutamate-induced Ca2+ internalization after 1 hr by fluo-4-AM dye based fluorescence assay; format: functional, cell-based
[17] = target: Metabotropic glutamate receptor 5 (Homo sapiens) (UniProt P41594); assay: Agonist activity at human metabotropic glutamate receptor 5 expressed in HEK293 cells assessed as induction of Ca2+ internalization after 1 hr by fluo-4-AM dye based fluorescence assay; format: functional, cell-based
Chain of Metabotropic glutamate receptor 5 (Homo sapiens) (P41594 21-1212 limits assumed): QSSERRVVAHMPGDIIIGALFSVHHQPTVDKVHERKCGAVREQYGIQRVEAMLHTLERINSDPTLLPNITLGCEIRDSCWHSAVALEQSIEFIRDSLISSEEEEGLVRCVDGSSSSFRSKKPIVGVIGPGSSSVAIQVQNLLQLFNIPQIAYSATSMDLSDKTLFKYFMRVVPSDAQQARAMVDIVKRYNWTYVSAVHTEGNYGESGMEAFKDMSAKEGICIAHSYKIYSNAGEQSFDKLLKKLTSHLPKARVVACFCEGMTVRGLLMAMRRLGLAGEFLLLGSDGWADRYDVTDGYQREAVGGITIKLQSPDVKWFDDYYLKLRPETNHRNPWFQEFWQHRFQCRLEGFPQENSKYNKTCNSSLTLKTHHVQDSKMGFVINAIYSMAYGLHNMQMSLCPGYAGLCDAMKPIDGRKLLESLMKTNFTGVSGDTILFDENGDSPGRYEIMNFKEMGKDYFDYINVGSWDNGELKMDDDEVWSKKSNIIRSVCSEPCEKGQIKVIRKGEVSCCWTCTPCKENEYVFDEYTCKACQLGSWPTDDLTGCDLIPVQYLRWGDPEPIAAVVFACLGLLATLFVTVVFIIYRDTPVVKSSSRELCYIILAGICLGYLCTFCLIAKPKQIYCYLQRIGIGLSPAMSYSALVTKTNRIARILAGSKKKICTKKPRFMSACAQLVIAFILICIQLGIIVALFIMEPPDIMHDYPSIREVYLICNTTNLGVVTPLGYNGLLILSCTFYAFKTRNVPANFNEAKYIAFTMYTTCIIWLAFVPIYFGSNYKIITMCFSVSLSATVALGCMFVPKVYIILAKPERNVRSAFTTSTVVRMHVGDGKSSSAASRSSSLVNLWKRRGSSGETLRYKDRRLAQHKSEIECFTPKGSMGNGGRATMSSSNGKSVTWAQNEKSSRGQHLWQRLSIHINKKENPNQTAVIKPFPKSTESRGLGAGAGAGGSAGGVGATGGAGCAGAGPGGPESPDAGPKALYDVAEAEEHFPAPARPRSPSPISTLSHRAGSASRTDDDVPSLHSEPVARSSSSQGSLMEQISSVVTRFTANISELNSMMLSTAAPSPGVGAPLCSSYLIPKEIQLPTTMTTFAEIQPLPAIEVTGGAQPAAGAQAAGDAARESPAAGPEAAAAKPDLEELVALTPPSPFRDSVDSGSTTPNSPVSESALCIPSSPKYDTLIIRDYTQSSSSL

[18] = target: Metabotropic glutamate receptor 5 (Homo sapiens) (UniProt P41594); assay: Antagonist activity at human metabotropic glutamate receptor 5 expressed in HEK293 cells assessed as inhibition of glutamate-induced Ca2+ internalization after 1 hr by fluo-4-AM dye based fluorescence assay; format: functional, cell-based
[19] = target: Metabotropic glutamate receptor 5 (Homo sapiens) (UniProt P41594); assay: Positive allosteric modulation of human metabotropic glutamate receptor 5 expressed in HEK293 cells assessed as induction of Ca2+ […] after 1 hr in the presence of glutamate by fluo-4-AM dye based fluorescence assay; format: functional, cell-based
[20] = target: Metabotropic glutamate receptor 7 (Homo sapiens) (UniProt Q14831); assay: Agonist activity at human metabotropic glutamate receptor 7 expressed in HEK293 cells assessed as induction of Ca2+ internalization after 1 hr by fluo-4-AM dye based fluorescence assay; format: functional, cell-based
[21] = target: Metabotropic glutamate receptor 7 (Homo sapiens) (UniProt Q14831); assay: Antagonist activity at human metabotropic glutamate receptor 7 expressed in HEK293 cells assessed as inhibition of glutamate-induced Ca2+ internalization after 1 hr by fluo-4-AM dye based fluorescence assay; format: functional, cell-based
[22] = target: Metabotropic glutamate receptor 8 (Homo sapiens) (UniProt O00222); assay: Agonist activity at human metabotropic glutamate receptor 8 expressed in HEK293 cells assessed as induction of Ca2+ internalization after 1 hr by fluo-4-AM dye based fluorescence assay; format: functional, cell-based
[23] = target: Metabotropic glutamate receptor 8 (Homo sapiens) (UniProt O00222); assay: Antagonist activity at human metabotropic glutamate receptor 8 expressed in HEK293 cells assessed as inhibition of glutamate-induced Ca2+ internalization after 1 hr by fluo-4-AM dye based fluorescence assay; format: functional, cell-based
[24] = target: Metabotropic glutamate receptor 4 (Homo sapiens) (UniProt Q14833); assay: Agonist activity at human metabotropic glutamate receptor 4 assessed as increase in [35S]GTPgammaS binding preincubated for 30 mins followed by [35S]GTPgammaS addition measured after 30 mins by Topcount scintillation counting method; format: functional
[25] = target: Metabotropic glutamate receptor 4 (Homo sapiens) (UniProt Q14833); assay: Antagonist activity at human metabotropic glutamate receptor 4 assessed as inhibition of glutamate-induced [35S]GTPgammaS binding preincubated for 30 mins followed by [35S]GTPgammaS addition measured after 30 mins by Topcount scintillation counting method; format: functional
[26] = target: Metabotropic glutamate receptor 6 (Rattus norvegicus) (UniProt P35349); assay: Agonist activity at rat metabotropic glutamate receptor 6 expressed in CHO cell membranes assessed as increase in [35S]GTPgammaS binding preincubated for 30 mins followed by [35S]GTPgammaS addition measured after 30 mins by Topcount scintillation counting method; format: functional
[27] = target: Metabotropic glutamate receptor 6 (Rattus norvegicus) (UniProt P35349); assay: Antagonist activity at rat metabotropic glutamate receptor 6 expressed in CHO cell membranes assessed as inhibition of glutamate-induced [35S]GTPgammaS binding preincubated for 30 mins followed by [35S]GTPgammaS addition measured after 30 mins by Topcount scintillation counting method; format: functional
[28] = target: T1, Metabotropic glutamate receptor 2; assay: Positive allosteric modulation of human metabotropic glutamate receptor 2 expressed in CHOK1 cells assessed as cellular impedance at 600 nM incubated for 5mins followed by compound washout in presence of endogenous glutamate levels by RTCA; format: cell-based
CHO-K1 = assay: Effect on cellular impedance in CHOK1 cells up to 1 uM measured for 20 mins with 15 sec time interval followed by 40 mins with 5 mins time interval and subsequently measured with 15 mins time interval by RTCA; format: functional, cell-based; settings: Cricetulus griseus
In short: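 xCELLigence impedance used 40,000 cells/well of wild-type CHO-K1 or CHO-K1_hmGlu2, rested 30 min at room temperature, then 18 h at 37°C, 5% CO2. Cells got 100 nM or 1 µM compound. Reads: every 15 s for 20 min, 5 min for 40 min, then 15 min. Baseline-corrected; three repeats in duplicate.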

| K [1] | K [2] | TIME [3] | Kd [4] | EC50 [5] | Ki [6] | EC50 [7] | EC80 [9] | SMILES | further results |
| --- | --- | --- | --- | --- | --- | --- | --- | --- | --- |
| 1.8 ×10⁷ /M/min | 0.067 min⁻¹ | 0.25 h | 3.8 nM | 18.6 nM | 5.01 nM | 18.6 nM | 200 nM | FC(F)(F)c1c(-c2ccc(NC3CCOCC3)c(Cl)c2)ccn2c(CC3CC3)nnc12 | Activity [8]: inactive |
| 1.4 ×10⁷ /M/min | 0.02 min⁻¹ | 0.825 h | 1.5 nM | 1.12 nM | 0.891 nM | 11.2 nM | 60 nM | O[C@]1(C2CC2)CC[C@H](Nc2ccc(-c3ccn4c(CC5CC5)nnc4c3C(F)(F)F)cc2Cl)CC1 | Activity [10]: Active |
| 1.3 ×10⁷ /M/min | 0.033 min⁻¹ | 0.502 h | 2.5 nM | 8.71 nM | 2.57 nM | – | – | Cc1ccc(Oc2ccc(-c3ccn4c(CC5CC5)nnc4c3C(F)(F)F)cc2F)c(C)n1 | Activity (Rattus norvegicus [11]): Active; Activity (Rattus norvegicus [12]): Non-Toxic; Drug uptake(free) (Brain): 5 ng/g |
| 2 ×10⁷ /M/min | 0.241 min⁻¹ | 0.0683 h | 12.3 nM | 38 nM | 5.25 nM | 89.1 nM | 600 nM | FC(F)(F)c1c(-c2ccc(OC3CCOCC3)c(Cl)c2)ccn2c(CC3CC3)nnc12 | Activity [13]: inactive; inhibition [14]: inactive; Activity [15]: inactive; inhibition [16]: inactive; Activity [17]: inactive; inhibition [18]: inactive; Activity [19]: inactive; Activity [20]: inactive; inhibition [21]: inactive; Activity [22]: inactive; inhibition [23]: inactive; Activity [24]: inactive; inhibition [25]: inactive; Activity [26]: inactive; inhibition [27]: inactive; Activity [28]: inactive |
| – | – | – | – | – | – | – | – | FC(F)(F)c1c(CN2CCC(c3ccccc3)CC2)ccn2c(CC3CC3)nnc12 | Activity (CHO-K1): inactive |
